The IC50 is the point on the concentration scale where inhibition reaches its midpoint. High values mean weaker potency in that assay, low ones greater potency in that assay.

The first assay deals with MKN-45. Briefly: Cytotoxicity of compound against human gastric adenocarcinoma cell line (MKN 45). It counts as functional, cell-based. The conditions noted are these: Homo sapiens, MKN-45. Summed up:
(§1)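 MTT assay: compounds dissolved in DMSO at 1 mM (stock), diluted in RPMI-FCS to various concentrations; single-cell suspensions treated at 37 °C, 5% CO2 for 4 days; MTT added for further 4 h, acid–isopropanol added, OD read at 540 nm. Fractional inhibition = 1 − OD sample/control; IC50 from Chou median-effect analysis; mean of triplicate experiments.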
For the molecule `Cc1nc2c([nH]1)C(=O)c1nccnc1C2=O`, 19.8 µM corresponded to half-maximal inhibition (IC50).
`O=C1c2nccnc2C(=O)c2nc(-c3ccccc3)c(-c3ccccc3)nc21` yielded an IC50 of 82.5 µM.
As for `O=C1c2nccnc2C(=O)c2nccnc21`, the half-maximal inhibitory concentration (IC50) worked out at 20.1 µM.
For `Cc1nc2c(n1-c1ccc(Br)cc1)C(=O)c1nccnc1C2=O`, the IC50 came to 1.3 µM.
For `CCn1c(C)nc2c1C(=O)c1nccnc1C2=O`, the IC50 is 93.1 µM.
In turn, `Cc1nc2c(nc1C)C(=O)c1nccnc1C2=O` came in with a 50% inhibitory concentration (IC50) of 16.7 µM.
With `Cc1nc2c(n1C)C(=O)c1nccnc1C2=O`, the half-inhibitory concentration (IC50) came to 34.1 µM. This IC50 lies about 2-fold higher than the previous one.
Regarding `CCc1nc2c(nc1C)C(=O)c1nccnc1C2=O`, half-maximal inhibition (IC50) required 13 µM.
`Cc1nc2c(n1C(C)C)C(=O)c1nccnc1C2=O` returned an IC50 of 61.1 µM.
As to `Cc1nc2c(n1-c1ccccc1)C(=O)c1nccnc1C2=O`, inhibition was half-maximal at 22.8 µM (IC50).
Still for that read-out and setting: as for `COc1cccc2c1C(=O)c1c(O)c3c(c(O)c1C2=O)C[C@@](O)(C(=O)CO)C[C@@H]3O[C@H]1C[C@H](N)[C@H](O)[C@H](C)O1` [DOXORUBICIN], the figure is 3.13 µM; as for `CCc1nc2c(nc1CC)C(=O)c1nccnc1C2=O`, 7.61 µM.

The assay is the same for the next values; noted with them: mkn-45.
With CISPLATIN, it took 86.5 µM to reach half-maximal inhibition (IC50).

A further assay relates to PC-14. Briefly: Cytotoxicity of compound against human lung adenocarcinoma cell line (PC14). It counts as functional, cell-based. The conditions noted are these: Homo sapiens, PC-14. Summed up:
as §1
The molecule `Cc1nc2c([nH]1)C(=O)c1nccnc1C2=O` registered a 50% inhibitory concentration (IC50) of 82.5 µM.
For `O=C1c2nccnc2C(=O)c2nc(-c3ccccc3)c(-c3ccccc3)nc21`, the half-inhibitory concentration (IC50) came out at 120 µM.
The same measure, in the same setting: as for `O=C1c2nccnc2C(=O)c2nccnc21`, the figure is 76.2 µM.
Consider `Cc1nc2c(n1-c1ccc(Br)cc1)C(=O)c1nccnc1C2=O`, for which the IC50 turned out to be 45.5 µM. Compared with the last molecule, the IC50 is about 1.7-fold lower.
Molecule `CCn1c(C)nc2c1C(=O)c1nccnc1C2=O` showed a concentration for half-maximal inhibition (IC50) of 130 µM.
The molecule `Cc1nc2c(nc1C)C(=O)c1nccnc1C2=O` came in with an IC50 of 74 µM.
Still for that read-out and setting: in the case of `Cc1nc2c(n1C)C(=O)c1nccnc1C2=O` it was 38.7 µM; in that of `CCc1nc2c(nc1C)C(=O)c1nccnc1C2=O`, 67.5 µM; in that of `Cc1nc2c(n1C(C)C)C(=O)c1nccnc1C2=O`, 78.3 µM.
In the case of `Cc1nc2c(n1-c1ccccc1)C(=O)c1nccnc1C2=O`, the IC50 was found to be 125 µM.
The molecule `COc1cccc2c1C(=O)c1c(O)c3c(c(O)c1C2=O)C[C@@](O)(C(=O)CO)C[C@@H]3O[C@H]1C[C@H](N)[C@H](O)[C@H](C)O1` [DOXORUBICIN] came in with a half-inhibitory concentration (IC50) of 0.29 µM. This IC50 lies about 430-fold lower than the previous one.
`CCc1nc2c(nc1CC)C(=O)c1nccnc1C2=O` came in with an IC50 of 20.5 µM.

The same assay, now with this note: pc-14.
For CISPLATIN, the IC50 worked out at 3.87 µM.

The values above are taken from ChEMBL document CHEMBL1131188, “Synthesis and cytotoxicity of 2-methyl-4, 9-dihydro-1-substituted-1H-imidazo[4,5-g]quinoxaline-4,9-diones and 2,3-disubstituted-5,10-pyrazino[2,3-g]quinoxalinediones” (J Med Chem, 1998).
